Assay results taken from ChEMBL document CHEMBL4330145, “Discovery of the Cyclic Lipopeptide Gacamide A by Genome Mining and Repair of the Defective GacA Regulator in Pseudomonas fluorescens Pf0-1” (2019).
Converted amounts (≈) assume the structure as drawn. The source made the active and inactive calls. No cut-off for these calls is given here.

How the values were obtained:
Listeria welshimeri = experiment: Antibacterial activity against Listeria welshimeri DSM 20650 after 24 hrs by agar diffusion assay; assay type: functional
Staphylococcus aureus [1] = experiment: Antibacterial activity against methicillin-resistant Staphylococcus aureus isolate LT-1338 after 24 hrs by agar diffusion assay; assay type: functional, organism-based
How it was run: (§1)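 Agar diffusion: 5% sheep blood Columbia agar plates overlaid with 3 mL tryptic soy soft agar seeded with a TSB suspension of the clinical isolate. Compound diluted in DMSO to 1 mg/mL, and 3 μL spotted on the agar surface. Inhibition zone diameter measured after 24 h at 37 °C. Strains were maintained on Mueller−Hinton or blood agar.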

[2] = test system: Agrobacterium tumefaciens; experiment: Antibacterial activity against Agrobacterium tumefaciens B6 after 24 hrs by agar diffusion assay; assay type: functional, organism-based
Micrococcus luteus = experiment: Antibacterial activity against Micrococcus luteus ATCC 4698 after 24 hrs by agar diffusion assay; assay type: functional, organism-based; conditions: NCTC 2665
[3] = test system: Stenotrophomonas maltophilia; experiment: Antibacterial activity against Stenotrophomonas maltophilia isolate O-16451 after 24 hrs by agar diffusion assay; assay type: functional, organism-based
How it was run: (§2)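 Plates of Columbia agar with 5% sheep blood were overlaid with 3 mL tryptic soy soft agar seeded with a TSB suspension of the test strain. Compound was diluted in DMSO to 1 mg/mL, and 3 μL was spotted on the agar surface. The inhibition-zone diameter was measured after 24 h at 37 °C. Clinical isolates were kept on Mueller−Hinton or blood agar.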

[4] = test system: Agrobacterium tumefaciens; experiment: Antibacterial activity against Agrobacterium tumefaciens C58 after 24 hrs by agar diffusion assay; assay type: functional, organism-based
Staphylococcus aureus [5] = experiment: Antibacterial activity against Staphylococcus aureus after 24 hrs by agar diffusion assay; assay type: functional, organism-based
[6] = test system: Klebsiella pneumoniae subsp. ozaenae; experiment: Antibacterial activity against Klebsiella pneumoniae subsp. ozaenae isolate I-10910 after 24 hrs by agar diffusion assay; assay type: functional, organism-based; how it was run: as §2
Staphylococcus aureus [7] = experiment: Antibacterial activity against methicillin sensitive Staphylococcus aureus isolate 5185 after 24 hrs by agar diffusion assay; assay type: functional, organism-based; how it was run: as §2
Citrobacter freundii = experiment: Antibacterial activity against Citrobacter freundii isolate I-11090 after 24 hrs by agar diffusion assay; assay type: functional, organism-based; how it was run: as §2
[8] = test system: Mycolicibacterium smegmatis; experiment: Antibacterial activity against Mycobacterium smegmatis after 24 hrs by agar diffusion assay; assay type: functional, organism-based
Enterococcus faecium [9] = experiment: Antibacterial activity against Enterococcus faecium isolate I-11054 after 24 hrs by agar diffusion assay; assay type: functional, organism-based; how it was run: as §2
Pseudomonas aeruginosa = experiment: Antibacterial activity against Pseudomonas aeruginosa isolate I-10968 after 24 hrs by agar diffusion assay; assay type: functional, organism-based; how it was run: as §2
Candida albicans [10] = experiment: Antifungal activity against Candida albicans isolate I-11301 after 24 hrs by agar diffusion assay; assay type: functional, organism-based
[11] = test system: Pseudomonas syringae pv. tomato str. DC3000; experiment: Antibacterial activity against Pseudomonas syringae DC3000 after 24 hrs by agar diffusion assay; assay type: functional
Rhodococcus fascians = experiment: Antibacterial activity against Rhodococcus fascians A44A after 24 hrs by agar diffusion assay; assay type: functional, organism-based; conditions: Rhodococcoides fascians
Staphylococcus simulans = experiment: Antibacterial activity against Staphylococcus simulans isolate 22 after 24 hrs by agar diffusion assay; assay type: functional, organism-based; how it was run: as §2
[12] = test system: Stenotrophomonas maltophilia; experiment: Antibacterial activity against Stenotrophomonas maltophilia isolate I-10717 after 24 hrs by agar diffusion assay; assay type: functional, organism-based; how it was run: as §2
Escherichia coli [13] = experiment: Antibacterial activity against Escherichia coli isolate O-19592 after 24 hrs by agar diffusion assay; assay type: functional, organism-based; how it was run: as §2
Candida albicans [14] = experiment: Antifungal activity against Candida albicans isolate I-11134 after 24 hrs by agar diffusion assay; assay type: functional, organism-based
Corynebacterium xerosis = experiment: Antibacterial activity against Corynebacterium xerosis after 24 hrs by agar diffusion assay; assay type: functional, organism-based
Escherichia coli [15] = experiment: Antibacterial activity against Escherichia coli isolate I-11276b after 24 hrs by agar diffusion assay; assay type: functional, organism-based; how it was run: as §2
Staphylococcus aureus [16] = experiment: Antibacterial activity against methicillin sensitive Staphylococcus aureus isolate I-11574 after 24 hrs by agar diffusion assay; assay type: functional, organism-based; how it was run: as §2
[17] = test system: Staphylococcus epidermidis; experiment: Antibacterial activity against methicillin-resistant Staphylococcus epidermidis isolate LT-1324 after 24 hrs by agar diffusion assay; assay type: functional, organism-based; how it was run: as §1
Priestia megaterium = experiment: Antibacterial activity against Bacillus megaterium Km after 24 hrs by agar diffusion assay; assay type: functional, organism-based
Staphylococcus aureus [18] = experiment: Antibacterial activity against Staphylococcus aureus isolate 133 after 24 hrs by agar diffusion assay; assay type: functional, organism-based; how it was run: as §2
Pseudomonas fluorescens = experiment: Antibacterial activity against Pseudomonas fluorescence A506 after 24 hrs by agar diffusion assay; assay type: functional, organism-based
[19] = test system: Arthrobacter crystallopoietes; experiment: Antibacterial activity against Arthrobacter crystallopoietes DSM 20117 after 24 hrs by microtiter plate broth dilution assay; conditions: Crystallibacter crystallopoietes, DSM 20117, 24 h
Bacillus subtilis = experiment: Antibacterial activity against Bacillus subtilis 168 after 24 hrs by agar diffusion assay; assay type: functional, organism-based; conditions: subsp. subtilis str. 168
Erwinia amylovora = experiment: Antibacterial activity against Erwinia amylovora Ea153 after 24 hrs by agar diffusion assay; assay type: functional, organism-based
Enterococcus faecium [20] = experiment: Antibacterial activity against Enterococcus faecium isolate I-11305b after 24 hrs by agar diffusion assay; assay type: functional, organism-based; how it was run: as §2
Staphylococcus aureus [21] = experiment: Antibacterial activity against methicillin-resistant Staphylococcus aureus isolate LT-1334 after 24 hrs by agar diffusion assay; assay type: functional, organism-based; how it was run: as §1

CCCCCCC[C@@H](O)CC(=O)N[C@H](CC(C)C)C(=O)N[C@H](CC(=O)O)C(=O)N[C@H](CCC(N)=O)C(=O)N[C@H](C(=O)N[C@H](CC(C)C)C(=O)N[C@H](CCC(N)=O)C(=O)N[C@@H]1COC(=O)[C@H]([C@@H](C)CC)NC(=O)[C@@H](CO)NC(=O)[C@H](CC(C)C)NC(=O)[C@H](CC(C)C)NC1=O)[C@H](C)CC
Activity (Listeria welshimeri): inactive | Activity (Staphylococcus aureus [1]): inactive | Activity [2]: inactive | Activity (Micrococcus luteus): inactive | Activity [3]: inactive | Activity [4]: inactive | Activity (Staphylococcus aureus [5]): inactive | Activity [6]: inactive | Activity (Staphylococcus aureus [7]): inactive | Activity (Citrobacter freundii): inactive | Activity [8]: inactive | Activity (Enterococcus faecium [9]): inactive | Activity (Pseudomonas aeruginosa): inactive | Activity (Candida albicans [10]): inactive | Activity [11]: inactive | Activity (Rhodococcus fascians): inactive | Activity (Staphylococcus simulans): inactive | Activity [12]: inactive | Activity (Escherichia coli [13]): inactive | Activity (Candida albicans [14]): inactive | Activity (Corynebacterium xerosis): inactive | Activity (Escherichia coli [15]): inactive | Activity (Staphylococcus aureus [16]): inactive | Activity [17]: inactive | Activity (Priestia megaterium): inactive | Activity (Staphylococcus aureus [18]): inactive | Activity (Pseudomonas fluorescens): inactive | MIC [19]: 32 µg/mL (≈ 22.9 µM) | Activity (Bacillus subtilis): inactive | Activity (Erwinia amylovora): inactive | Activity (Enterococcus faecium [20]): inactive | Activity (Staphylococcus aureus [21]): inactive
